This is an account of results in ChEMBL document CHEMBL3872222, “Synthesis of novel curcuminoids accommodating a central β-enaminone motif and their impact on cell growth and oxidative stress” (Eur J Med Chem, 2016).

As usually defined, the IC50 is the concentration needed to halve the response being measured. For orientation: inhibition means the share of the control response that was lost under treatment. The term solubility denotes how much of the substance goes into solution per volume.

The structures appear in SMILES notation. In brackets after ≈: the same amount, converted by molar mass.

The subject of data set [1] is HT-29. Nature of the data set: Effect on oxidative stress in human HT-29 cells assessed as intracellular ROS level at 10 uM after overnight incubation by DCFH-DA staining based fluorescence assay relative to control. Type of data set: functional. In outline: (§1)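 Cells grown in DMEM+glutamax, 1% NEAA, 1% P/S, 10% FBS; seeded 20000/well, treated at confluency overnight in serum-free medium, DMSO under 0.1% final. Loaded with 20 μM DCFH-DA 30 min at 37 °C, 10% CO2; washed, phenol red-free medium 1 h, then serum-free medium; fluorescence ex 485/em 535 nm. Percent of untreated; two-tailed unequal-variance t-test, n≥6.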

Data set [2] can be described thus: Growth inhibition of human HT-29 cells measured after 72 hrs by SRB assay. Type of data set: functional, cell-based. As to conditions: HT-29, 72 h. A digest of the protocol:
(§2)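 20000 cells/well treated after 1 day at 1, 5, 10, 25 μM, serum-free, for 3 days. Fixed with 50% TCA 1 h at 4 °C, stained 30 min with 0.4% sulforhodamine B in 1% acetic acid, rinsed with 1% acetic acid, dye dissolved in 10 mM Tris, absorbance 490 nm; triplicate; IC50 derived.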

Data set [3] has as its system Caco-2. Nature of the data set: Effect on oxidative stress in undifferentiated human Caco2 cells assessed as intracellular ROS level at 10 uM after overnight incubation by DCFH-DA staining based fluorescence assay relative to control. Format: functional. In outline:
as §1

Data set [4] in a line: Growth inhibition of CHOK1 cells measured after 72 hrs by SRB assay. Format: functional, cell-based. The settings on record: Cricetulus griseus, CHO-K1, 72 h. A digest of the protocol: as §2
Background: In SRB staining, fixed cells bind dye roughly in proportion to their protein.

Data set [5] is described as follows: Growth inhibition of undifferentiated human Caco2 cells assessed as mitochondrial activity measured after 72 hrs by MTT assay. Format: functional, cell-based. As to conditions: Caco-2, 72 h. In outline:
(§3)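 Seeded 20000 cells/well in DMEM+glutamax, NEAA, P/S, FBS; after 1 day treated 1, 5, 10, 25 μM in serum-free medium (DMSO under 0.1%) for 3 days. MTT (5 mg/ml in PBS) 2 h at 37 °C, 10% CO2 in dark; formazan dissolved in DMSO, absorbance 570 nm; triplicate; IC50 derived.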
In general terms: Tetrazolium dyes change colour on reduction, which living cells bring about.

The nature of data set [6]: Growth inhibition of undifferentiated human Caco2 cells measured after 72 hrs by SRB assay. Type of data set: functional, cell-based. The settings on record: Caco-2, 72 h. In outline:
as §2

The subject of data set [7] is CHO. Nature of the data set: Effect on oxidative stress in CHO cells assessed as intracellular ROS level at 1 uM after overnight incubation by DCFH-DA staining based fluorescence assay relative to control. Type of data set: functional, Cricetulus griseus. In outline: as §1
Data set [8] in a line: Growth inhibition of differentiated human Caco2 cells measured after 72 hrs by SRB assay. Format: cell-based. The settings on record: Caco-2, 72 h. In outline:
as §2

Data set [9] in a line: Growth inhibition of human HT-29 cells assessed as mitochondrial activity measured after 72 hrs by MTT assay. Format: functional, cell-based. As to conditions: HT-29, 72 h. In outline: as §3
The test system of data set [10] is HT-29. Nature of the data set: Antioxidant activity in human HT-29 cells assessed as decrease in intracellular ROS level after overnight incubation by DCFH-DA staining based fluorescence assay.
The nature of data set [11]: Growth inhibition of CHOK1 cells assessed as mitochondrial activity measured after 72 hrs by MTT assay. Type of data set: functional, cell-based. As to conditions: Cricetulus griseus, CHO-K1, 72 h. In outline: as §3
The test system of data set [12] is EA.hy 926. The data set can be described thus: Effect on oxidative stress in human EAhy926 cells assessed as intracellular ROS level at 1 uM after overnight incubation by DCFH-DA staining based fluorescence assay relative to control. Type of data set: functional. A digest of the protocol:
as §1

The nature of data set [13]: Antioxidant activity assessed as inhibition of DPPH radical activity at 1 uM measured after 30 mins under dark conditions by spectrophotometric analysis relative to control. Format: functional. Background: DPPH is a stable violet radical that fades when it is reduced.
The nature of data set [14]: Solubility of the compound in serum-free DMEM assessed as compound concentration required for crystal formation measured after 1 day by microscopic analysis. Format: physicochemical. The settings on record: 24 h. A digest of the protocol:
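Compound at 0, 0.5, 1, 5, 10, 25 and 50 μM in serum-free DMEM incubated 1 day at 37 °C, 10% CO2, then examined for crystal formation.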

Data set [15] deals with EA.hy 926. The data set can be described thus: Effect on oxidative stress in human EAhy926 cells assessed as intracellular ROS level at 10 uM after overnight incubation by DCFH-DA staining based fluorescence assay relative to control. Format: functional. In outline:
as §1

For data set [16], the system named is Caco-2. Nature of the data set: Effect on oxidative stress in undifferentiated human Caco2 cells assessed as intracellular ROS level at 1 uM after overnight incubation by DCFH-DA staining based fluorescence assay relative to control. Type of data set: functional. A digest of the protocol:
as §1

The test system of data set [17] is HT-29. Nature of the data set: Antioxidant activity in human HT-29 cells assessed as decrease in intracellular ROS level after overnight incubation by DCFH-DA staining based fluorescence assay. Type of data set: functional, cell-based. In outline:
as §1

Data set [18] in a line: Growth inhibition of differentiated human Caco2 cells assessed as mitochondrial activity measured after 72 hrs by MTT assay. Type of data set: cell-based. As to conditions: Caco-2, 72 h. In outline:
as §3

Data set [19] concerns CHO. Nature of the data set: Effect on oxidative stress in CHO cells assessed as intracellular ROS level at 10 uM after overnight incubation by DCFH-DA staining based fluorescence assay relative to control. Type of data set: functional, Cricetulus griseus. A digest of the protocol: as §1
Data set [20] deals with HT-29. The data set can be described thus: Effect on oxidative stress in human HT-29 cells assessed as intracellular ROS level at 1 uM after overnight incubation by DCFH-DA staining based fluorescence assay relative to control. Type of data set: functional. A digest of the protocol: as §1
Data set [21] is described as follows: Growth inhibition of human EAhy926 cells measured after 72 hrs by SRB assay. Type of data set: cell-based. The settings on record: EA.hy 926, 72 h. In outline: as §2
Data set [22] can be described thus: Growth inhibition of human EAhy926 cells assessed as mitochondrial activity measured after 72 hrs by MTT assay. Format: cell-based. The settings on record: EA.hy 926, 72 h. A digest of the protocol:
as §3

Data set [23] in a line: Antioxidant activity assessed as trolox equivalent of ferric ion reducing activity using Fe3+-TPTZ by measuring Fe2+-TPTZ formation after 4 mins by UV-vis spectrophotometry based FRAP assay. Type of data set: functional. In outline: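 FRAP reagent: 300 mM acetate buffer, 10 mM TPTZ in ethanol and 20 mM FeCl3 (in dilute HCl) combined 10:1:1, TPTZ and iron freshly made. Sample mixed 1:9 with reagent; absorbance 593 nm after 4 min. Expressed as trolox equivalents per μM from slope of linear plot versus analog concentration.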

As to `COc1cc(/C=C/C(=O)CC(=O)/C=C/c2ccc(O)c(OC)c2)ccc1O` [CURCUMIN], the Activity in the data set with HT-29 [1] was 65%; with Caco-2 [3] it was 77%; in the data set with CHO [7] it was 112%; in the data set on HT-29 [10], “Dose-dependent effect”; in the data set with EA.hy 926 [12], 91%; with EA.hy 926 [15], 88%. The Activity in the data set with Caco-2 [16] is 84%; with HT-29 [17] it was “Dose-dependent effect”; with CHO [19], 97%; in the data set with HT-29 [20], 67%; in [23], 1 µMequiv/µM. Moreover, the IC50 in [2], in [4], in data set [5], in [6], in data set [8] and in data set [9] was greater than 25 µM in each case. Moreover, the IC50 was 7.5 µM in data set [11], greater than 25 µM in data set [18], greater than 25 µM in data set [21] and greater than 25 µM in [22]. In addition, in data set [13], the inhibition was 0.15%. Besides, the solubility in [14] worked out at 0.5 µM (≈ 0.184 µg/mL).
